# ARFGAP1 inh: inhibitors of rat ARFGAP1 | Q62848 | Arfgap1-stimulated ARF1 GTP hydrolysis, GDP FP detection | inhibition, % at 16.5 µM | 360,000 tested, 0.26% active | AID 651572;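 active = inhibition above a per-plate limit, mean inhibition of low control wells plus 3 SD, cut at about 25% in these data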
# Target sequence (Q62848 1-136 limits assumed): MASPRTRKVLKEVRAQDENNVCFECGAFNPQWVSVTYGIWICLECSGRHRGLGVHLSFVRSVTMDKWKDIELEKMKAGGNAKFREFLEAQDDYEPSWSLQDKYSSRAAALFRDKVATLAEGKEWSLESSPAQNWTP
#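 Assay system: purified rat His6-Arfgap1 residues 1-136 (GAP domain); Reagent: human Δ17 ARF1 bound to GTP; Dosing: 16.5 µM single point, 1.26% DMSO; Times: GTP hydrolysis reaction 2 h at 25 °C; Signal: FP, GDP Alexa 633 tracer displaced from anti-GDP antibody, 620/688 nm; Measure: % inhibition from polarization.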
# Calb FLC: affects C. albicans growth with fluconazole; C. albicans CaCi-2 + fluconazole, Alamar Blue growth, 48 h; growth inhibition, % (no concentration beside the values); 300,000 tested, 0.57% active; AID 1979;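 active = growth inhibition above about 58% in most replicates, limit read from the data, passing the limit was not always enough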;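 note: all wells also contain fluconazole at 8 µg/ml as a sub-toxic cotreatment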
# sPLA2-III inh: Blocks human group III sPLA2 activity | 370,000 tested, 0.56% active | inhibition, % at 12.2 µM | QFRET BODIPY PC-A2 liposome hydrolysis, fluorescence | AID 743126 | Q9NZ20;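 active = inhibition above mean plus 3 SD of compounds lying within the high and low control bounds, cut at about 19% in these data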
# ASAP1 GAP inh: blocks human ASAP1-stimulated Arf1 GTP hydrolysis; GDP FP detection; Q9ULH1; 360,000 tested, 0.19% active; inhibition, % at 16.5 µM; in the data active = inhibition above about 25%
# Target sequence (Q9ULH1 325-724 limits assumed): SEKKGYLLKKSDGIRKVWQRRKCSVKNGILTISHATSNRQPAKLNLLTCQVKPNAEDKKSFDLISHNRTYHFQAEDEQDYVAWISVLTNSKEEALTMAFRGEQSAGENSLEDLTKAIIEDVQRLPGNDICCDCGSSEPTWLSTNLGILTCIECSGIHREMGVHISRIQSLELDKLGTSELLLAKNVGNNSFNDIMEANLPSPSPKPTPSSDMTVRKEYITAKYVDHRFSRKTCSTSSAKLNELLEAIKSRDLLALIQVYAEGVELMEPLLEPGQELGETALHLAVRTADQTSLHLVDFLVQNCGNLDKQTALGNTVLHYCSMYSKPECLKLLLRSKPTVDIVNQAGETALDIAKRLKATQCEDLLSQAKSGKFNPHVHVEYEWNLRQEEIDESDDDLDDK
# SKKanGAS inh: blocks kanamycin growth of S. pyogenes SKKanGAS strain; AID 1662; BacTiter-Glo, 6 h; inhibition, % at 7.5 µM; 300,000 tested, 1.3% active;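 active = mean replicate score, as percent of positive control median, at least 50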;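 note: strain carries kanamycin resistance gene driven by streptokinase promoter and grows in 40 µg/ml kanamycin; loss of luminescence reflects streptokinase promoter inhibition or plain growth inhibition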
# Hits are given with their value; – = inactive; · = not tested or not shown. A selection: hits, their analogues and other compounds. The true share with any hit is near 2.3%.
SMILES,ARFGAP1 inh,Calb FLC,sPLA2-III inh,ASAP1 GAP inh,SKKanGAS inh
COc1ccc2c(c1)C1NC(=S)NC(C)(O2)C1C(=O)Nc1ccc(C)cc1C (stereo unspecified),–,–,–,–,–
CC(C)Cn1c(=O)c(C(=O)N/N=C/c2cccc(F)c2)c(O)c2ccccc21,–,–,–,–,64
O=C(O)c1ccc(NC(=S)NC(=O)c2cccc(COc3ccccc3)c2)cc1,–,–,–,–,58
CC(C)CN(Cc1cc(=O)oc2cc(-c3ccccc3)c(O)cc12)CC(C)C,–,–,–,–,76
CCOC(=O)c1cnc(-n2nc(C)cc2C)nc1NCc1ccccc1,–,–,–,–,89
CCCCCCC12C(=Cc3cc4c(cc31)OCCO4)c1cc(OC)c(OC)cc1C(CC(=O)O)N2C(=O)OC (stereo unspecified),–,·,–,–,·
CCCCNC(=O)c1nc(-c2cccs2)oc1-c1ccc(Cl)cc1,–,·,–,–,·
CCOc1cc(S(=O)(=O)NCc2ccccc2)c(OCC)cc1-n1cnnn1,–,100,–,–,–
COc1cccc(-c2ccc(CC[C@H]3O[C@H]4CC[C@@H](CO)O[C@H]4C[C@H]3NC(=O)c3cnccn3)cc2)c1,·,·,–,·,·
Cc1cccc(N=NC(=S)NNc2cccc(C)c2)c1,–,·,27,–,·
CCCCNS(=O)(=O)c1ccc2nc(SCC(=O)Nc3sccc3C#N)[nH]c2c1,–,–,–,27,–
Cc1ccc(C(=O)/C=C\C(=O)c2ccc(C)cc2)cc1,–,–,–,–,56
COc1ccc(C(=O)Oc2c(CN3CCOCC3)cc(Cl)c3cccnc23)cc1OC,–,–,–,–,–
COC(=O)[C@]12C[C@H](CC(=O)NCC34CC5CC(CC(C5)C3)C4)C(=O)N(Cc3ccccc3)C1=C[C@H](COCc1ccccc1)O[C@@H]2C,·,·,–,·,·
CC(=O)N(C)c1ccc(OCC(O)Cn2c3ccc(Cl)cc3c3cc(Cl)ccc32)cc1 (stereo unspecified),–,–,–,–,65
COC(=O)[C@]12C[C@H](CC(=O)NCc3ccc(OC)c(OC)c3)C(=O)N(Cc3cccc4ccccc34)C1=C[C@H](C1CCCC1)O[C@@H]2C,·,·,–,·,·
O=C(NC(CSCc1ccccc1)C(=O)N/N=C/c1ccc(O)cc1O)c1ccc([N+](=O)[O-])cc1 (stereo unspecified),–,–,–,–,70.7
COc1ccc(C=Nn2c(-c3ccc(F)cc3)n[nH]c2=S)c(OC)c1OC,·,·,–,·,·
CCN(CC)C(=S)SSC(=S)N(CC)CC,–,100.3,–,–,–
Cn1cc(C(=O)Nc2ccc(Cl)cc2)c(C(F)(F)F)n1,–,–,–,–,–
NS(=O)(=O)c1cccc(NC(=S)NCc2ccc3c(c2)OCO3)c1,–,116,–,–,·
Cc1ccc(-c2csc3nc4c5ccccc5c(NCCCN(C)C)nn4c(=O)c23)cc1,–,78,–,–,–
Cc1ccc(NC(=O)CCSc2nnc(C)s2)cc1,–,–,–,–,–
Cn1c(NCc2ccco2)nc2c1c(=O)n(Cc1ccc(Cl)c(Cl)c1)c(=O)n2C,–,–,–,–,59
COc1ccc(CCC(=O)N2CC(C)OC(C)C2)cc1 (stereo unspecified),–,89,–,–,·
SMILES,ARFGAP1 inh,Calb FLC,sPLA2-III inh,ASAP1 GAP inh,SKKanGAS inh
CC1CCC2(CC1)CCN(CCCOC(=O)Nc1ccc3c(c1)OCO3)C2=O (stereo unspecified),·,·,–,·,·
Cc1ccc(C2=CCN(C)C(=O)N2c2ccc(Br)cc2)cc1,·,·,–,·,·
CCN(CC)C(=S)NC(=O)c1ccc(Cl)cc1Cl,–,–,–,–,–
CC(C)(C)c1ccc(Cc2n[nH]c(=S)[nH]c2=O)cc1,–,78,–,–,–
CN1/C(=C/C=C/c2n(C)c3cc([N+](=O)[O-])c([N+](=O)[O-])cc3[n+]2C)C(C)(C)c2ccccc21,–,·,48,–,·
Nc1nc(CN2CCC(Cc3ccccc3)CC2)nc(Nc2ccccc2)n1,–,–,–,–,50
COc1ccc2cc3c(N)nn(C(=O)c4ccccc4[N+](=O)[O-])c3nc2c1,–,–,–,–,–
Oc1ccc(/C=N/N(c2ccccc2)c2ccccc2)c(O)c1O,–,113,–,–,–
COc1ccc(/C=N/NC(=O)c2cc(-c3ccccc3)nc3ccccc23)c(C(=O)O)c1OC,–,–,–,–,–
CCC1C(=NO)C(CC)C(c2ccccc2)NC1c1ccccc1 (stereo unspecified),–,–,–,–,58
COc1ccc(NC(=S)NCCN2CCOCC2)cc1,–,–,–,–,–
Cc1cc(C(=O)OC(C(=O)Nc2cccc(C(F)(F)F)c2)c2ccccc2)c(C)o1 (stereo unspecified),–,–,–,–,71.2
Cc1cc(/C=C2\C(=N)N3N=C(S(C)(=O)=O)SC3=NC2=O)c(C)n1Cc1ccccc1,–,–,–,–,54
O=S(=O)(c1cc(O)ccc1O)c1cccc2c(S(=O)(=O)c3cc(O)ccc3O)cccc12,25,–,–,–,–
COc1ccc(NC(=O)NC2CCCc3ccccc32)cc1OC (stereo unspecified),–,–,–,–,–
Oc1ccccc1/C=N/Nc1ccccc1,–,–,–,–,–
CC[C@H]1OC(=O)[C@H](C)[C@@H](O[C@H]2C[C@@](C)(OC)[C@@H](O)[C@H](C)O2)[C@H](C)[C@@H](O[C@@H]2O[C@H](C)C[C@H](N(C)C)[C@H]2O)[C@](C)(O)C[C@@H](C)C(=O)[C@H](C)[C@@H](O)[C@]1(C)O,–,·,–,–,101.7
COc1ccc(-n2nc(C(=O)NCC(=O)NC(C)C)c3ccccc3c2=O)cc1Cl,–,–,–,–,–
Cc1ccc(C(=O)CC(=O)c2cc(Cl)ccc2O)cc1,–,–,–,–,125.6
Cc1nc2ccccn2c1C(=O)/C=C/c1ccc(F)cc1,–,–,–,–,–
CCc1ccc(C(=O)NCc2ccc(Cl)cc2Cl)cc1,–,–,–,–,–
S=C1NCN(CC2CC2)CN1,–,·,–,–,·
c1ccc(-c2noc(-c3ccc4c(c3)OCO4)n2)nc1,–,–,–,–,76
C[C@H]1COc2cc(Br)ccc2S(=O)(=O)N1Cc1cn(CCC2OCCO2)nn1,·,·,–,·,·
COc1ccc(C(=O)NNC(=S)NC(=O)c2ccc(Cl)cc2)cc1,–,88,–,–,79
SMILES,ARFGAP1 inh,Calb FLC,sPLA2-III inh,ASAP1 GAP inh,SKKanGAS inh
C=CCn1c(C2CC2)n[nH]c1=S,–,–,–,–,–
O=c1[nH]c(=O)n([C@H]2C[C@H](O)[C@@H](CO)O2)cc1F,–,·,–,–,92
COC(=O)[C@]12C[C@H](CC(=O)N3CCCCC3)C(=O)N(Cc3cccc4ccccc34)C1=C[C@H](COCc1ccccc1)O[C@@H]2C,·,·,–,·,·
O=S1(=O)c2ccc(N3CC[C@@H](O)C3)cc2O[C@@H]2CCN1C2,·,·,–,·,·
COc1cc(C(=S)N2CCN(c3ccccc3Cl)CC2)cc(O)c1O,–,91,–,–,–
COc1cc(/C=N/NC(=O)c2cc(-c3c(C)nn(-c4ccccc4)c3C)n[nH]2)ccc1O,–,–,–,–,87
CCCC1CCC2(CC1)CCC2OC(=S)Nc1ccc(N(C)C)cc1 (stereo unspecified),·,·,–,·,·
CCCc1ccc(OCC(=O)Nc2cc(S(=O)(=O)CC)ccc2O)cc1,–,90,–,–,–
Cc1ccc(-c2nnc(SCC(=O)N/N=C/c3ccccc3C(=O)O)n2C2CCCCC2)cc1,–,–,–,–,–
CCCCCCCCN1C(=O)[C@@H](CC(=O)N2CCOCC2)C[C@@]2(C(=O)OC)C1=C[C@H](COCc1ccccc1)O[C@@H]2C,·,·,–,·,·
Cc1ccc(C(=O)Nc2cccc(-c3cnc4ccccc4n3)c2)cc1,–,–,–,–,–
CC(=O)C(=Nc1ccc(Cl)cc1Cl)NNc1cccc(Cl)c1,–,–,–,–,52

# High-throughput results from PubChem.
